{"source": "the RNAGym collection of RNA variant scans (doi:10.1126/science.aae0568)", "parents": {"B1": {"name": "tRNA (parent)", "chain": "GUUCCGUUGGCGUAAUGGUAACGCGUCUCCCUCCUAAGGAGAAGACUGCGGGUUCGAGUCCCGUACGGAACG"}}, "note": "Variants at the floor of the assay were thinned out.", "data": [{"variants_of": "B1", "test": "yeast fitness relative to wild type (ratio to wild type); higher = fitter; tRNA-Arg(CCU), competitive growth, 37 C, YPD", "procedure,_shortened": "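Genotype frequency changes were the basis for Darwinian fitness relative to wild type. The frequencies came from 100-nucleotide paired-end sequencing of gene amplicons from the start population and each end population of pooled yeast strains with tRNA-Arg(CCU) gene variants at the native locus. Competition ran in YPD at 37°C for 24 hours in six replicates, genotypes needed ≥ 100 starting reads, and estimates < 0.5 were set to 0.5.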", "values": [{"variant": "A21G C46U C60A", "yeast fitness": "≤ 0.5"}, {"variant": "A21G G41C", "yeast fitness": 0.997}, {"variant": "A21G C49U G63C", "yeast fitness": "≤ 0.5"}, {"variant": "A21U A40U A69C", "yeast fitness": 0.574}, {"variant": "A21G U26C C27G G48C", "yeast fitness": "≤ 0.5"}, {"variant": "A21U C27G C61U", "yeast fitness": "≤ 0.5"}, {"variant": "A21U A69U", "yeast fitness": 0.686}, {"variant": "A21U A69G", "yeast fitness": 0.826}, {"variant": "A21U A36C G56C", "yeast fitness": "≤ 0.5"}, {"variant": "A21U C30U G48A G67C A69U", "yeast fitness": "≤ 0.5"}, {"variant": "A21U C29U A37U C66U", "yeast fitness": "≤ 0.5"}, {"variant": "A21U C49A G50C", "yeast fitness": "≤ 0.5"}, {"variant": "A21U C29G C49G A70U", "yeast fitness": "≤ 0.5"}, {"variant": "A21U C29A A36G G58A C66U", "yeast fitness": "≤ 0.5"}, {"variant": "A21G G39A G44C", "yeast fitness": "≤ 0.5"}, {"variant": "A21G C29U G39A A45U", "yeast fitness": 0.547}, {"variant": "A21U C33U A57C", "yeast fitness": "≤ 0.5"}, {"variant": "A21U C24A A69C", "yeast fitness": "≤ 0.5"}, {"variant": "A21U C24A A69G", "yeast fitness": "≤ 0.5"}, {"variant": "A21U C22U C55U", "yeast fitness": "≤ 0.5"}, {"variant": "A21G U53A A57U", "yeast fitness": 0.516}, {"variant": "A21U C33U G38A A45U U53A C62U G63C", "yeast fitness": "≤ 0.5"}, {"variant": "A21U C22U U32A G39A G51A A65U", "yeast fitness": "≤ 0.5"}, {"variant": "A21U A37U A43C C61U A70G", "yeast fitness": 0.517}, {"variant": "A21G G41C A45U", "yeast fitness": 0.546}, {"variant": "A21U C22U C49A G67A", "yeast fitness": "≤ 0.5"}, {"variant": "A21U", "yeast fitness": 0.861}, {"variant": "A21G G23A C31U", "yeast fitness": 0.528}, {"variant": "A21G G39U C62U", "yeast fitness": 0.527}, {"variant": "A21U C24G U47A", "yeast fitness": "≤ 0.5"}, {"variant": "A21G C33A A40C", "yeast fitness": 0.527}, {"variant": "A21U A36G A45C", "yeast fitness": 0.581}, {"variant": "A21U C22G C33U G68A", "yeast fitness": "≤ 0.5"}, {"variant": "A21U C22U A36G C49A", "yeast fitness": "≤ 0.5"}, {"variant": "A21U A36U", "yeast fitness": 0.592}, {"variant": "A21U C33U A57U U59C C66U", "yeast fitness": 0.538}, {"variant": "A21U C31U U54G", "yeast fitness": "≤ 0.5"}, {"variant": "A21U A36G A40C A69U", "yeast fitness": "≤ 0.5"}, {"variant": "A21G G58C A65U", "yeast fitness": 1.18}, {"variant": "A21U C29G C31G A43U C60U", "yeast fitness": 0.586}, {"variant": "A21G G39A G63A A70G", "yeast fitness": 0.619}, {"variant": "A21U A40G", "yeast fitness": 0.633}, {"variant": "A21U C24G", "yeast fitness": "≤ 0.5"}, {"variant": "A21U C24A", "yeast fitness": 0.578}, {"variant": "A21U C24U", "yeast fitness": 0.703}, {"variant": "A21U C34G G68A", "yeast fitness": "≤ 0.5"}, {"variant": "A21U C22U C30G C55A", "yeast fitness": "≤ 0.5"}, {"variant": "A21U C22A G38C A45U", "yeast fitness": "≤ 0.5"}, {"variant": "A21G G23A C27G A37U G44A C49U", "yeast fitness": 0.564}, {"variant": "A21G G51A", "yeast fitness": 0.836}, {"variant": "A21G G51C", "yeast fitness": 0.647}, {"variant": "A21U C34U A45G G50A", "yeast fitness": "≤ 0.5"}, {"variant": "A21U A40U A70U", "yeast fitness": 0.657}, {"variant": "A21G G25C C27G A42C", "yeast fitness": "≤ 0.5"}, {"variant": "A21G C46U C62U", "yeast fitness": 1.1}, {"variant": "A21U C24A C30A C31G A43U U54G C62G", "yeast fitness": "≤ 0.5"}, {"variant": "A21U C34U A42U U64A G68U", "yeast fitness": 0.659}, {"variant": "A21G G25C A69C", "yeast fitness": 0.744}, {"variant": "A21G G23A C34G A36U A57C C66U", "yeast fitness": "≤ 0.5"}, {"variant": "A21U A57C G67A", "yeast fitness": 0.556}, {"variant": "A21G G25C C29A C55G G68C", "yeast fitness": "≤ 0.5"}, {"variant": "A21G C29U G41C A42G U53G A57C", "yeast fitness": "≤ 0.5"}, {"variant": "A21G C29U C34U C55A C60G", "yeast fitness": "≤ 0.5"}, {"variant": "A21U C22U A37G G44A A45C C46A C55U U59G U64C", "yeast fitness": "≤ 0.5"}, {"variant": "A21U A36U C49U G52C C62A G67A", "yeast fitness": 0.616}, {"variant": "A21G G23A G52C", "yeast fitness": "≤ 0.5"}, {"variant": "A21U C29G C31G A43U", "yeast fitness": 0.574}, {"variant": "A21G C29U A45U G67U", "yeast fitness": "≤ 0.5"}, {"variant": "A21U C33G G58A C66U", "yeast fitness": "≤ 0.5"}, {"variant": "A21U C22G C55A", "yeast fitness": "≤ 0.5"}, {"variant": "A21G U53G", "yeast fitness": 0.647}, {"variant": "A21U C34G G39A A57G C61U", "yeast fitness": "≤ 0.5"}, {"variant": "A21U C27G A43U", "yeast fitness": "≤ 0.5"}, {"variant": "A21G C34U G48A G67A", "yeast fitness": "≤ 0.5"}, {"variant": "A21G U28C A65G", "yeast fitness": 0.779}, {"variant": "A21U C34G G39A C55U", "yeast fitness": "≤ 0.5"}, {"variant": "A21U C55U G56A", "yeast fitness": 0.567}, {"variant": "A21U A45G C62G", "yeast fitness": 0.996}, {"variant": "A21G C30G C55U", "yeast fitness": 0.682}, {"variant": "A21U C33A G39C G41C G44C A69C", "yeast fitness": "≤ 0.5"}, {"variant": "A21U A36C G38C", "yeast fitness": "≤ 0.5"}, {"variant": "A21G U35C G63C", "yeast fitness": 0.536}, {"variant": "A21G C34G C61U A70C", "yeast fitness": 0.555}, {"variant": "A21U A37U A65C C66U", "yeast fitness": "≤ 0.5"}]}]}
